Columns and labels:
[1] = tested on: Trypanosoma brucei gambiense; test: Antitrypanosomal activity against Trypanosoma brucei gambiense GUTat 3.1 after 72 hrs by Alamar Blue assay; assay type: functional, organism-based; settings: GUTat 3.1, 72 h
Summary of the method: (§1)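 T. b. gambiense GUTat 3.1 was cultured in supplemented IMDM with 10% heat-inactivated FBS at 37 °C under 5.0% CO2/95% air. Parasites were seeded in 96-well plates, and compound in 5.0% DMSO was added for 72 h. Alamar Blue was then added for 3-6 h and fluorescence read (ex 528/20, em 590/35 nm). IC50 was obtained from the plate-reader software.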

Mus musculus = test: Toxicity in ip dosed mouse measured over 72 hrs; assay type: organism-based; settings: in vivo
Summary of the method: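 Male mice, grouped, given graded intraperitoneal doses; watched continuously 6 h, then kept under observation to 72 h, monitored 4 times daily, with behavioural changes and deaths recorded. Humane endpoints applied, with CO2 euthanasia. Percentage death per dose converted to probits to derive LD50 (μM/kg); mortality rate = dead/group size ×100.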

Rattus norvegicus [2] = test: Antiinflammatory activity in rat assessed as inhibition of carrageenan-induced paw edema at 100 mg/kg, po administered 1 hr followed by carrageenan challenge measured at 0.5 hrs by plethysmometer relative to control; assay type: functional
Summary of the method: (§2)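 Rats dosed orally (test compounds 100 mg/kg; indomethacin reference 25 mg/kg). One hour later, 1% carrageenan suspension (0.05 mL/animal) was injected sub-plantar into the right hind paw. Paw size was measured by mercury-displacement plethysmometer, calibrated beforehand, at intervals after injection. Activity was calculated as percentage decrease in carrageenan-induced edema relative to control.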

Rattus norvegicus [3] = test: Antiinflammatory activity in rat assessed as inhibition of carrageenan-induced paw edema at 100 mg/kg, po administered 1 hr followed by carrageenan challenge measured at 2 hrs by plethysmometer relative to control; assay type: functional; summary of the method: as §2
Rattus norvegicus [4] = test: Antiinflammatory activity in rat assessed as inhibition of carrageenan-induced paw edema at 100 mg/kg, po administered 1 hr followed by carrageenan challenge measured at 3 hrs by plethysmometer relative to control; assay type: functional; summary of the method: as §2
Rattus norvegicus [5] = test: Antiinflammatory activity in rat assessed as inhibition of carrageenan-induced paw edema at 100 mg/kg, po administered 1 hr followed by carrageenan challenge measured at 1 hr by plethysmometer relative to control; assay type: functional; summary of the method: as §2
[6] = tested on: Trypanosoma brucei gambiense; test: Antitrypanosomal activity against Trypanosoma brucei gambiense; assay type: functional, organism-based; summary of the method: as §1
[7] = tested on: Trypanosoma brucei brucei; test: Antitrypanosomal activity against Trypanosoma brucei brucei after 48 hrs by Alamar blue assay; assay type: functional, organism-based
Rattus norvegicus [8] = test: Antiinflammatory activity in rat assessed as inhibition of carrageenan-induced paw edema at 25 mg/kg, po administered 1 hr followed by carrageenan challenge measured at 0.5 hrs by plethysmometer relative to control; assay type: functional; summary of the method: as §2
Rattus norvegicus [9] = test: Antiinflammatory activity in rat assessed as inhibition of carrageenan-induced paw edema at 25 mg/kg, po administered 1 hr followed by carrageenan challenge measured at 3 hrs by plethysmometer relative to control; assay type: functional; summary of the method: as §2
Rattus norvegicus [10] = test: Antiinflammatory activity in rat assessed as inhibition of carrageenan-induced paw edema at 25 mg/kg, po administered 1 hr followed by carrageenan challenge measured at 1 hr by plethysmometer relative to control; assay type: functional; summary of the method: as §2
Rattus norvegicus [11] = test: Antiinflammatory activity in rat assessed as inhibition of carrageenan-induced paw edema at 25 mg/kg, po administered 1 hr followed by carrageenan challenge measured at 2 hrs by plethysmometer relative to control; assay type: functional; summary of the method: as §2

Structure (SMILES): Cc1ccccc1S(=O)(=O)N1CC(O)C[C@H]1C(=O)Nc1ccc(C(=O)O)cc1 (stereo partly specified)
- IC50 [1]: 157 nM
- LD50 (Mus musculus): 9.98 µM/g
- inhibition in vivo at 100 mg/kg (Rattus norvegicus [2]): 38.6%
- inhibition in vivo at 100 mg/kg (Rattus norvegicus [3]): 23.4%
- inhibition in vivo at 100 mg/kg (Rattus norvegicus [4]): 25.3%
- inhibition in vivo at 100 mg/kg (Rattus norvegicus [5]): 21.2%

Structure (SMILES): O=C(O)c1ccc(NC(=O)[C@@H]2CCCN2S(=O)(=O)c2ccccc2)cc1
- IC50 [1]: 159 nM
- LD50 (Mus musculus): 10.06 µM/g
- inhibition in vivo at 100 mg/kg (Rattus norvegicus [2]): 23.6%
- inhibition in vivo at 100 mg/kg (Rattus norvegicus [3]): 29.4%
- inhibition in vivo at 100 mg/kg (Rattus norvegicus [4]): 31.1%
- inhibition in vivo at 100 mg/kg (Rattus norvegicus [5]): 26.3%

Structure (SMILES): Cc1ccc(S(=O)(=O)N2CC(O)C[C@H]2C(=O)Nc2ccc(C(=O)O)cc2)cc1 (stereo partly specified)
- IC50 [1]: 155 nM
- LD50 (Mus musculus): 12.01 µM/g
- inhibition in vivo at 100 mg/kg (Rattus norvegicus [2]): 58%
- inhibition in vivo at 100 mg/kg (Rattus norvegicus [3]): 67.2%
- inhibition in vivo at 100 mg/kg (Rattus norvegicus [4]): 84%
- inhibition in vivo at 100 mg/kg (Rattus norvegicus [5]): 60%

Structure (SMILES): Cc1ccc(S(=O)(=O)N2CCC[C@H]2C(=O)Nc2ccc(C(=O)O)cc2)cc1
- IC50 [1]: 101 nM
- LD50 (Mus musculus): 11.92 µM/g
- inhibition in vivo at 100 mg/kg (Rattus norvegicus [2]): 28.8%
- inhibition in vivo at 100 mg/kg (Rattus norvegicus [3]): 36.3%
- inhibition in vivo at 100 mg/kg (Rattus norvegicus [4]): 35.3%
- inhibition in vivo at 100 mg/kg (Rattus norvegicus [5]): 31.5%

Structure (SMILES): O=C(O)c1ccc(NC(=O)[C@@H]2CC(O)CN2S(=O)(=O)c2ccccc2)cc1 (stereo partly specified)
- IC50 [1]: 160 nM
- LD50 (Mus musculus): 12.07 µM/g
- inhibition in vivo at 100 mg/kg (Rattus norvegicus [2]): 33.9%
- inhibition in vivo at 100 mg/kg (Rattus norvegicus [3]): 27.3%
- inhibition in vivo at 100 mg/kg (Rattus norvegicus [4]): 1.85%
- inhibition in vivo at 100 mg/kg (Rattus norvegicus [5]): 24.7%

Structure (SMILES): CCS(=O)(=O)N1CCCc2cc(NS(=O)(=O)c3ccccc3F)ccc21
- IC50 [6]: 1300 nM

Structure (SMILES): Cc1ccccc1S(=O)(=O)N1CCC[C@H]1C(=O)Nc1ccc(C(=O)O)cc1
- IC50 [1]: 134 nM
- LD50 (Mus musculus): 13.09 µM/g
- inhibition in vivo at 100 mg/kg (Rattus norvegicus [2]): 35.8%
- inhibition in vivo at 100 mg/kg (Rattus norvegicus [3]): 36.3%
- inhibition in vivo at 100 mg/kg (Rattus norvegicus [4]): 40%
- inhibition in vivo at 100 mg/kg (Rattus norvegicus [5]): 39.4%

Structure (SMILES): O=C(O)c1ccc(NC(=O)[C@@H]2CCCN2S(=O)(=O)c2ccc([N+](=O)[O-])cc2)cc1
- IC50 [1]: 2 nM
- LD50 (Mus musculus): 8.65 µM/g
- inhibition in vivo at 100 mg/kg (Rattus norvegicus [2]): 42.1%
- inhibition in vivo at 100 mg/kg (Rattus norvegicus [3]): 50.1%
- inhibition in vivo at 100 mg/kg (Rattus norvegicus [4]): 52.3%
- inhibition in vivo at 100 mg/kg (Rattus norvegicus [5]): 45.9%

Structure (SMILES): O=C(O)c1ccc(NC(=O)[C@@H]2CC(O)CN2S(=O)(=O)c2ccc([N+](=O)[O-])cc2)cc1 (stereo partly specified)
- IC50 [1]: 144 nM
- LD50 (Mus musculus): 10.28 µM/g
- inhibition in vivo at 100 mg/kg (Rattus norvegicus [2]): 44.1%
- inhibition in vivo at 100 mg/kg (Rattus norvegicus [3]): 52.2%
- inhibition in vivo at 100 mg/kg (Rattus norvegicus [4]): 62.8%
- inhibition in vivo at 100 mg/kg (Rattus norvegicus [5]): 48.5%

Structure (SMILES): CCCCN(CCCC)c1c([N+](=O)[O-])cc(S(=O)(=O)Nc2ccccc2)cc1[N+](=O)[O-]
- IC50 [7]: 120 nM

Structure (SMILES): COc1ccc2c(c1)c(CC(=O)O)c(C)n2C(=O)c1ccc(Cl)cc1 [INDOMETHACIN]
- inhibition in vivo at 25 mg/kg (Rattus norvegicus [8]): 56.9%
- inhibition in vivo at 25 mg/kg (Rattus norvegicus [9]): 63.6%
- inhibition in vivo at 25 mg/kg (Rattus norvegicus [10]): 63.5%
- inhibition in vivo at 25 mg/kg (Rattus norvegicus [11]): 64.8%

Structure (SMILES): Nc1nc(N)nc(Nc2ccc([As]3SCC(CO)S3)cc2)n1 (stereo unspecified) [MELARSOPROL]
- IC50 [1]: 5 nM
- LD50 (Mus musculus): 8.75 µM/g
